Assay outcomes: PubChem, The Scripps Research Institute Molecular Screening Center
Shown are actives, neighbours in structure and some others; about 1.6% of the full set was active somewhere.
UHRF1 MBD2 ctr = UHRF1 methyl-DNA binding inhibition; Q96T88; UHRF1 binding to methylated oligo, TR-FRET; inhibition, % at 4.4 µM; 0.75% of 370,000 active; AID 687016; in the data active = inhibition above about 21%;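 note: UHRF1 SRA domain binding a hemimethylated CpG hairpin DNA probe; 0% = median of test compound wells and 100% = reference inhibitor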
TDP2 inh = blocks human TDP2 phosphodiesterase activity. recombinant TDP2, T5PNP hydrolysis, p-nitrophenol absorbance 415 nm. AID 720702. 0.34% of 370,000 active. inhibition, % at 12.8 µM;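 active = inhibition above the mean of all tested compounds plus 3 SD, set per campaign, cut at about 25% in these data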;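 note: 0% = DMSO with enzyme and 100% = buffer with substrate but no TDP2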
Target sequence (O95551 whole entry, looked up): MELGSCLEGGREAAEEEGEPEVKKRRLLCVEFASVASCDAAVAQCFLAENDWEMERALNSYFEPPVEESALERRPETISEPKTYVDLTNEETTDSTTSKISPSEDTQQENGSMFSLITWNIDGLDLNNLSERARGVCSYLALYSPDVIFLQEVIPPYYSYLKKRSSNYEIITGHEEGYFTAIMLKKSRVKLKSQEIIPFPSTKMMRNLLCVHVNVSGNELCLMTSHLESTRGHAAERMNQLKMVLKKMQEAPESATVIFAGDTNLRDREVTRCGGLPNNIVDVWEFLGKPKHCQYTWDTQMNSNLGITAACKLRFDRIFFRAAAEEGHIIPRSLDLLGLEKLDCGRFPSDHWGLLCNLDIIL
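Material: recombinant human TDP2; quantity: TDP2 enzyme at 120 nM final; medium: Tris-HCl pH 7.5 with MgCl2; compound: single concentration, 12.8 µM nominal, with 1% DMSO; incubation: 2 h enzyme incubation at 37 °C; signal: epi absorbance; measure: percent inhibition; benchmarks: high control without enzyme, low control DMSO plus TDP2; repeats: singlicate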
LEDGF integ inh = blocks HIV-1 LEDGF/p75-dependent DNA integration; 0.64% of 370,000 active; TR-FRET IN-LEDGF/p75 DNA integration, Eu/Cy5; inhibition, % at 3.7 µM;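 active = inhibition above the screen-wide mean plus 3 SD, cut at about 13% in these data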;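 note: signal is the Cy5 over europium emission ratio at 671 and 618 nm; 0% = plate median of compound wells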
MBD2 inh = inhibitors of human MBD2 binding to methylated oligonucleotide. Q9UBB5. 0.31% of 370,000 active. TR-FRET. AID 686964. inhibition, % at 4.4 µM; in the data active = inhibition above about 13%
* marks the source's active call; other numbers are inactive results.

SMILES | UHRF1 MBD2 ctr | TDP2 inh | LEDGF integ inh | MBD2 inh
O=C(NCc1ccccn1)c1ccc(-c2ccccc2)cc1 | 0.2 | 2.6 | -12.3 | 1.7
O=C(COc1ccc([N+](=O)[O-])cc1)Nc1cc(S(=O)(=O)N2CCCCC2)ccc1N1CCCCC1 | 22.2* | 15.2 | 4.8 | 9.7
O=C(NCCCc1ccccc1)OC1CCC12CCC(c1ccccc1)CC2 (configuration not stated) | 3.3 | -7.5 | -1.1 | 0.3
CCOC(=O)N1CCN(C(=O)C[C@H]2C[C@@]3(C(=O)OC)C(=C[C@H](COCc4ccccc4)O[C@@H]3C)N(Cc3ccco3)C2=O)CC1 | 0.7 | -7.2 | 7.5 | -3.3
O=C(c1ccccc1)c1ccc2c(c1)OCCCO2 | 0.0 | -9.6 | 3.4 | -5.2
CN1NC(=O)c2ccccc2NC1=S | 1.5 | -5.0 | -0.9 | -1.2
CSCCC1NC(=O)N(C(C)C(=O)Nc2cc(Cl)cc(Cl)c2)C1=O (configuration not stated) | 23.9* | -0.3 | -2.8 | 5.5
O=C(CCCOc1ccccc1)Nc1nccs1 | 0.8 | -1.8 | -1.1 | 2.2
O=C1C=C(c2ccc(O)cc2)C[C@@H](c2ccc3c(c2)OCO3)C1 | 16.9 | 0.1 | 3.4 | 5.5
Cc1ccc(C(=O)N2CCN(c3ccc(NC(=O)c4cc(C)cc(C)c4)cc3)CC2)cc1 | -1.4 | 3.5 | 1.4 | 0.2
COCC(=O)N1C[C@H]2CON(C)[C@H]2C[C@H]1c1cccc(-c2cc(Cl)cc(Cl)c2)c1 | 3.2 | 1.7 | -2.7 | -0.6
Cc1cccc(OCCOC(=O)c2ccc(F)c(S(=O)(=O)N3CCOCC3)c2)c1 | 40.8* | 9.9 | -4.8 | 6.4
CC(C)C[C@@H]1COc2cc(Br)ccc2S(=O)(=O)N1Cc1cn(CCC2OCCO2)nn1 | 0.9 | -9.8 | 1.5 | -1.1
O=Cc1ccc(-c2ccccc2C(=O)O)o1 | 2.9 | -5.8 | 1.9 | -3.5
CCCS(=O)(=O)N1CCN(S(=O)(=O)c2ccccc2[N+](=O)[O-])CC1 | 2.8 | -17.6 | -0.3 | -1.6
Clc1ccc(CN2CCN(c3ncc(Cc4ccccc4)cn3)CC2)c(Cl)c1 | 0.8 | 8.5 | 2.5 | -3.5
CN(C)/C=N/NC(=O)c1ccccc1 | 7.2 | -10.2 | -2.3 | 1.8
CCOc1ccccc1NC(=O)COC(=O)C1CC1 | 23.1* | 15.9 | 2.2 | 10.7
CCN(CC)S(=O)(=O)c1cccc(C(=O)N/N=C/c2ccc(O)c(O)c2O)c1 | -7.7 | -6.4 | 2.6 | 2.9
CCOc1cccc(/C=N/NC(=S)Nc2ccccc2[N+](=O)[O-])c1O | -9.4 | 5.7 | -1.8 | 1.4
CC[C@H](C)[C@H]1CNC(=O)C(=O)N1CC1CCN(CCc2ccc(Cl)c(Cl)c2)CC1 | -2.2 | 6.3 | -2.1 | -2.7
CCOc1ccccc1NC(=O)C1C2CCC3C(CCC21)C3(Cl)Cl (configuration not stated) | 25.7* | -10.5 | 3.9 | 8.3
CCOC(=O)c1ccc(NC(=O)COc2ccc(CNCCO)cc2OCC)cc1 | 101.7* | 5.5 | -9.7 | 3.8
C=C1C2(C(=O)NCc3ccco3)CCC(C2)C1(C)C (configuration not stated) | 21.7* | -4.2 | 9.7 | 3.5
CCOc1ccccc1C1NC(=O)NC(C)=C1C(=O)OC1CCCCC1 (configuration not stated) | 80.9* | -5.9 | -4.2 | 0.6
SMILES | UHRF1 MBD2 ctr | TDP2 inh | LEDGF integ inh | MBD2 inh
O=C1C(SCCO)=C(SCCO)C(=O)c2ccccc21 | -9.0 | 77.6* | 29.4* | -8.9
N[C@H]1CC[C@@H]2SC[C@@H](C(=O)O)N2C1=O | 15.7 | 9.4 | 1.4 | 8.2
CCOC(=O)Cc1nn(C)c(=O)c2ccccc12 | 26.1* | 8.3 | -0.4 | 4.1
CC(C)CN1C(=O)C[C@@]2(C(=O)N(C)c3ccc(NC(=O)C(F)(F)F)cc32)C1c1ccccc1 (some centres not stated) | 2.3 | 1.5 | 1.1 | 1.4
Cc1cc(=O)oc2cc(NC(=O)COc3cccc(C(F)(F)F)c3)ccc12 | 55.5* | 2.8 | 4.3 | 7.1
COc1cccc(-c2nnc3sc(-c4ccc(Br)o4)nn23)c1 | -1.1 | -3.9 | -1.4 | -5.2
[O-]/C(=C(\C(=S)Nc1cccc2ccccc12)[n+]1ccccc1)c1ccc(OC(F)F)cc1 | 29.5* | 0.5 | -3.1 | 0.9
O=C(c1cccn2c(=O)c3ccccc3nc12)N1CCN(c2ccccn2)CC1 | 2.4 | 3.5 | 2.7 | -4.2
CCCCn1c(NS(=O)(=O)c2ccc(C)cc2)c(S(=O)(=O)c2ccccc2)c2nc3ccccc3nc21 | 9.8 | 58.0* | 11.6 | -4.9
Cc1c(NS(=O)(=O)c2ccc(F)cc2)c(=O)n(-c2ccccc2)n1C | 24.7* | -4.6 | 1.9 | -2.0
CCOC(=O)CC1COc2ccccc2N1C(=O)c1cccc([N+](=O)[O-])c1 (configuration not stated) | 40.0* | 2.4 | -3.1 | 2.7
Cc1cc(NC(=O)CCC(=O)N(CC(=O)NCC2CCCO2)c2cccc(F)c2)no1 (configuration not stated) | 0.1 | -8.0 | 40.8* | -5.6
CCC1CCCCN1CCCNC(=O)c1cn(C)c2ccc(S(=O)(=O)N(C)C3CCCCC3)cc2c1=O (configuration not stated) | 22.6* | -12.2 | 6.3 | 5.6
Cc1c(N=C2SC(CC(=O)Nc3ccccc3)C(=O)N2CCN2CCOCC2)c(=O)n(-c2ccccc2)n1C (configuration not stated) | 27.5* | 5.6 | 0.9 | 3.3
C[C@@H]1CN([C@@H](C)CO)C(=O)CCCn2cc(nn2)CO[C@H]1CN(C)C(=O)Nc1ccccc1F | 0.4 | -1.5 | -2.2 | 0.1
CCN(CC)CC(C)OC(=O)COc1ccc(OC)cc1 (configuration not stated) | 23.7* | -4.9 | 3.4 | -3.2
O=C(NCCCNc1ccc(C(F)(F)F)cc1[N+](=O)[O-])c1ccc(Cl)cc1 | 52.5* | -5.2 | 4.3 | 0.2
COc1cccc2cc(-c3nnc(-c4ccccc4)o3)c(=O)oc12 | 21.2* | -3.0 | 1.5 | 2.0
O=[N+]([O-])c1cccc(COc2ccc(CN3CCCCC3)cc2)c1 | 20.9* | 5.4 | -4.9 | 7.0
Cc1ccc(S(=O)(=O)N2CCN(C(C)C(=O)N3CCCc4ccccc43)CC2)cc1 (configuration not stated) | 26.8* | -0.3 | 0.3 | 1.3
O=C(NCc1cc(Cl)cc(Cl)c1)c1ccc2nc([C@@H]3O[C@H](CO)[C@H](O)[C@H](O)[C@H]3O)[nH]c2c1 | 2.7 | 2.5 | -3.1 | -1.5
COc1ccc2c(c1)[C@@]1(OCCC=C[C@H]1C)C(=O)N2Cc1ccc(F)cc1 | -0.5 | 7.0 | -2.6 | 2.8
O=C(CSc1nnc(NC(=O)c2c(F)cccc2F)s1)NC1CCCC1 | -0.3 | 21.9 | 1.9 | 0.7
COc1cccc(CNC(=O)C2C3C=CC4(CN(Cc5ccccc5)C(=O)C24)O3)c1OC (configuration not stated) | 4.4 | 0.0 | -4.0 | 5.7
O=C(NNc1ccccc1[N+](=O)[O-])Nc1ccc(Cl)c(Cl)c1 | 0.7 | -14.6 | -3.0 | 0.1
SMILES | UHRF1 MBD2 ctr | TDP2 inh | LEDGF integ inh | MBD2 inh
CC(=O)NC(Cc1ccc2c(c1)OCO2)C(=O)N1CCCN(C(C)=O)CC1 (configuration not stated) | 2.0 | 3.2 | 2.2 | -2.9
Cc1onc(-c2c(Cl)cccc2Cl)c1C(=O)OCC(=O)c1ccccc1 | 52.3* | 5.9 | 2.1 | 4.3
CC1CN(Cc2c(O)ccc3c(=O)c(-c4ccccc4)coc23)CC(C)O1 (configuration not stated) | -0.6 | 2.5 | -0.1 | -2.5
Cc1cccc(C(=O)NCC(=O)NC(C)CCc2ccccc2)c1 (configuration not stated) | 22.2* | -6.8 | 0.8 | 11.1
C[C@H](O)[C@@H]1CN2CCc3ccc(N4CCOCC4)cc3[C@@H]2C[C@@H]1N(C)C(=S)NCCc1ccccc1 | -1.2 | 0.4 | -4.6 | 1.2
CCCCCCn1c(=O)n2n(c1=O)[C@@H]1CN(S(=O)(=O)c3ccc(C)cc3)C[C@]1(O)[C@@H](OC(=O)NCC1CCCCC1)C2 | 23.3* | -9.2 | -0.1 | 4.0
